Measurements from ChEMBL document CHEMBL5120973, “Discovery of Desmuramylpeptide NOD2 Agonists with Single-Digit Nanomolar Potency” (ACS Med Chem Lett, 2022).
Activity calls are given as the source filed them.

Legend:
[1] = system: PBMC; assay: Synergistic potentiation of LPS-induced cytotoxicity of human PBMCs against human K562 cells assessed as increase in dead cells level at 1 uM incubated for 18 hrs before addition of K562 cells by CFSE/Sytox Blue staining based flow cytometry relative to control
[2] = system: PBMC; assay: Synergistic potentiation of IFN-gamma-induced cytotoxicity of human PBMCs against human K562 cells assessed as increase in dead cells level at 1 uM incubated for 18 hrs before addition of K562 cells by CFSE/Sytox Blue staining based flow cytometry relative to control
[3] = target: Nucleotide-binding oligomerization domain-containing protein 2 (Homo sapiens) (UniProt Q9HC29); assay: Agonist activity at NOD2 in human PBMC assessed as induction of IL-1beta production at 1 uM incubated for 18 hrs; type: cell-based; conditions: filed as agonist
Summary of the method: (§1)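 500,000 cells/well in 500 μL medium, treated 18 h at 37 °C, 5% CO2 against a 0.1% DMSO vehicle. Cell-free supernatants stored at -80 °C. Cytokines measured by cytometric bead array (human inflammatory cytokines) on a flow cytometer.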

[4] = target: Nucleotide-binding oligomerization domain-containing protein 2 (Homo sapiens) (UniProt Q9HC29); assay: Agonist activity at NOD2 in human PBMC assessed as induction of IL-6 production at 1 uM incubated for 18 hrs; type: cell-based; conditions: filed as agonist
Summary of the method: as §1

[5] = target: Nucleotide-binding oligomerization domain-containing protein 2 (Homo sapiens) (UniProt Q9HC29); assay: Agonist activity at NOD2 in human PBMC assessed as induction of IL-8 production at 1 uM incubated for 18 hrs; type: cell-based; conditions: filed as agonist
Summary of the method: as §1

[6] = target: Nucleotide-binding oligomerization domain-containing protein 2 (Homo sapiens) (UniProt Q9HC29); assay: Agonist activity at NOD2 in human PBMC assessed as induction of TNFalpha production at 1 uM incubated for 18 hrs; type: cell-based; conditions: filed as agonist
Summary of the method: as §1

[7] = target: Nucleotide-binding oligomerization domain-containing protein 2 (Homo sapiens) (UniProt Q9HC29); assay: Synergistic agonist activity at NOD2 in human PBMC assessed as induction of IL-1beta production at 1 uM incubated for 18 hrs in presence of IFN-gamma; type: cell-based; conditions: filed as agonist
Summary of the method: (§2)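 PBMCs (500,000/well) treated with agonist at 1 μM together with LPS (10 ng/mL) or IFN-γ (200 U/mL); vehicle 0.1% DMSO. Supernatants taken after 18 h at 37 °C, 5% CO2, stored at -80 °C, then assayed for cytokines by cytometric bead array on a flow cytometer.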

[8] = target: Nucleotide-binding oligomerization domain-containing protein 2 (Homo sapiens) (UniProt Q9HC29); assay: Synergistic agonist activity at NOD2 in human PBMC assessed as induction of IL-6 production at 1 uM incubated for 18 hrs in presence of IFN-gamma; type: cell-based; conditions: filed as agonist
Summary of the method: as §2

[9] = target: Nucleotide-binding oligomerization domain-containing protein 2 (Homo sapiens) (UniProt Q9HC29); assay: Synergistic agonist activity at NOD2 in human PBMC assessed as induction of TNFalpha production at 1 uM incubated for 18 hrs in presence of IFN-gamma; type: cell-based; conditions: filed as agonist
Summary of the method: as §2

[10] = target: Nucleotide-binding oligomerization domain-containing protein 2 (Homo sapiens) (UniProt Q9HC29); assay: Synergistic agonist activity at NOD2 in human PBMC assessed as induction of IL-1beta production at 1 uM incubated for 18 hrs in presence of LPS; type: cell-based; conditions: filed as agonist
Summary of the method: as §2

[11] = target: Nucleotide-binding oligomerization domain-containing protein 2 (Homo sapiens) (UniProt Q9HC29); assay: Synergistic agonist activity at NOD2 in human PBMC assessed as induction of IL-6 production at 1 uM incubated for 18 hrs in presence of LPS; type: cell-based; conditions: filed as agonist
Summary of the method: as §2

[12] = target: Nucleotide-binding oligomerization domain-containing protein 2 (Homo sapiens) (UniProt Q9HC29); assay: Synergistic agonist activity at NOD2 in human PBMC assessed as induction of TNF-alpha production at 1 uM incubated for 18 hrs in presence of LPS; type: cell-based; conditions: filed as agonist
Summary of the method: as §2

[13] = target: T1, Nucleotide-binding oligomerization domain-containing protein 2 (Mus musculus) (UniProt Q8K3Z0); assay: Agonist activity at mouse NOD2 expressed in RAW -Blue NOD2 reporter cells by colorimetry based SEAP assay; conditions: filed as agonist
T1 sequence (whole entry): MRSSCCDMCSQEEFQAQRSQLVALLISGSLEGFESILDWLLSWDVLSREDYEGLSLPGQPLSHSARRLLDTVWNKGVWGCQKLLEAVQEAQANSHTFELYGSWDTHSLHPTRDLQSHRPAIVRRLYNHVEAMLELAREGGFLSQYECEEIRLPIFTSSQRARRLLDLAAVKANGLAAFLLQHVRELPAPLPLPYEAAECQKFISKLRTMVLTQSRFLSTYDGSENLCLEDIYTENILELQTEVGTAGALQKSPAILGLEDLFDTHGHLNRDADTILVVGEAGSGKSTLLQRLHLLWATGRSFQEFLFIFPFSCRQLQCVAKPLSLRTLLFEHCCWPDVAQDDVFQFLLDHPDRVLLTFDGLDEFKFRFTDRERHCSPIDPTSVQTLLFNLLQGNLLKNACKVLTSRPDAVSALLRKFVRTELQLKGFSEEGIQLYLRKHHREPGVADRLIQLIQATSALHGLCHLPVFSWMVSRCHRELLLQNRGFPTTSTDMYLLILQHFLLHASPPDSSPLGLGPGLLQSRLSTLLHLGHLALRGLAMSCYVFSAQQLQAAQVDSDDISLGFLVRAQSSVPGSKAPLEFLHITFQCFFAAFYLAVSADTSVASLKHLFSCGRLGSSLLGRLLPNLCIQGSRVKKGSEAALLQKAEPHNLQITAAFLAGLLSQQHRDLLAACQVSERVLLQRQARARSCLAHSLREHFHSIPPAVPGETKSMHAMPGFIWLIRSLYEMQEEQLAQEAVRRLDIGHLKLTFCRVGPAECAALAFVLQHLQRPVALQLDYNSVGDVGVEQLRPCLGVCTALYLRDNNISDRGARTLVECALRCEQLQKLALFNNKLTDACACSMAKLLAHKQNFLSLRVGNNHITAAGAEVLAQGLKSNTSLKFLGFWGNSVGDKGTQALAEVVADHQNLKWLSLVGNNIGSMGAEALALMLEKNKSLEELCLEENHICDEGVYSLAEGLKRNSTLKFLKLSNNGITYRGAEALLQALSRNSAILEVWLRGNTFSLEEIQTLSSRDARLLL

Measured: Activity

Sequence of Nucleotide-binding oligomerization domain-containing protein 2 (Homo sapiens) (Q9HC29 whole entry, the tested form may be a part): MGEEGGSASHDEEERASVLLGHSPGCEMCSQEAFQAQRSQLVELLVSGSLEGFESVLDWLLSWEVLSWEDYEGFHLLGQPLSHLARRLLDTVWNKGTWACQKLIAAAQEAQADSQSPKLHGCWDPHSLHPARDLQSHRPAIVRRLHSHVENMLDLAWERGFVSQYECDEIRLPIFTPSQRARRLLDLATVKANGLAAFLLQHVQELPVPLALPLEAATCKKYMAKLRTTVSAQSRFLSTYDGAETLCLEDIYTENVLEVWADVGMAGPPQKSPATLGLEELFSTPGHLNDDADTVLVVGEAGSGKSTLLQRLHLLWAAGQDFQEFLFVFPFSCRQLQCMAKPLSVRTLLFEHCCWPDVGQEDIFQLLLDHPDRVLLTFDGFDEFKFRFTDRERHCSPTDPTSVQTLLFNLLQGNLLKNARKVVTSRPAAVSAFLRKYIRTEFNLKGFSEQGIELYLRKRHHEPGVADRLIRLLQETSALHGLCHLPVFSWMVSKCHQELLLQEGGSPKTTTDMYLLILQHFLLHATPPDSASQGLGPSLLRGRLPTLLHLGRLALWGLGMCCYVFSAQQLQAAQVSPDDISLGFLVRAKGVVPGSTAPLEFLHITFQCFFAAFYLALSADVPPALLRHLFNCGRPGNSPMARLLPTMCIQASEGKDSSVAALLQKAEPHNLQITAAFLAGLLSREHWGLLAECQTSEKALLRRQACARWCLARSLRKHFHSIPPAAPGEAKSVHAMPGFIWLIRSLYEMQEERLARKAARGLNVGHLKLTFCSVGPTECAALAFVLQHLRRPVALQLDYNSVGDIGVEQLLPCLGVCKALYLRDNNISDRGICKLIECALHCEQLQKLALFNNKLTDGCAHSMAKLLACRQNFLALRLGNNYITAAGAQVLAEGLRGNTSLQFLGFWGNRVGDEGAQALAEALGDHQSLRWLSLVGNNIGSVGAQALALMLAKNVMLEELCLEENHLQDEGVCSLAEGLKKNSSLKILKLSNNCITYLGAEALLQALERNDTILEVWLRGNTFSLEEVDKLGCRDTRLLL

COc1cc(/C=C/C(=O)NCC(=O)N[C@H](C(=O)N[C@H](CCC(=O)OC2CCCC2)C(=O)OC2CCCC2)C(C)C)ccc1O
active: [1] | [2]

CC(=O)N[C@@H]1[C@@H](O[C@H](C)C(=O)N[C@@H](C)C(=O)N[C@H](CCC(=O)O)C(N)=O)[C@@H](O)[C@@H](CO)O[C@H]1O
active: [3] | [4] | [5] | [6]

CCOC(=O)CC[C@@H](NC(=O)[C@@H](NC(=O)CNC(=O)/C=C/c1ccc(OC(=O)CC23CC4CC(CC(C4)C2)C3)c(OC)c1)C(C)C)C(=O)OCC
active: all assays above
